Test results reported in publication PMC6363533 (Biochemistry, 2018).
Marks after values point to notes of the source that are not given here.

B1: KMM: His-tagged recombinant β-antithrombin double mutant, Lys125 and Arg129 mutated to Met (protein)
chain: HGSPVDICTAKPRDIPMNPMCIYRSPEKKATEDEGSEQKIPEATNRRVWELSKANSRFATTFYQHLADSKNDNDNIFLSPLSISTAFAMTKLGACNDTLQQLMEVFKFDTISEKTSDQIHFFFAMLNCMLYRKAQKSSKLVSANRLFGDKSLTFNETYQDISELVYGAKLQPLDFKENAEQSRAAINKWVSNKTEGRITDVIPSEAINELTVLVLVNTIYFKGLWKSKFSPENTRKELFYKADGESCSASMMYQEGKFRYRRVAEGTQVLELPFKGDDITMVLILPKPEKSLAKVEKELTPEVLQEWLDELEEMMLVVHMPRFRIEDGFSLKEQLQDMGLVDLFSPEKSKLPGIVAEGRDDLYVSDAFHKAFLEVNEEGSEAAASTAVVIAGRSLNPNRVTFKANRPFLVFIREVPLNTIIFMGRVANPCVK
modifications: left off: His6, C-terminal, kept
B2: MMM: His-tagged recombinant β-antithrombin triple mutant, Lys114, Lys125 and Arg129 mutated to Met (protein)
chain: HGSPVDICTAKPRDIPMNPMCIYRSPEKKATEDEGSEQKIPEATNRRVWELSKANSRFATTFYQHLADSKNDNDNIFLSPLSISTAFAMTKLGACNDTLQQLMEVFKFDTISEMTSDQIHFFFAMLNCMLYRKAQKSSKLVSANRLFGDKSLTFNETYQDISELVYGAKLQPLDFKENAEQSRAAINKWVSNKTEGRITDVIPSEAINELTVLVLVNTIYFKGLWKSKFSPENTRKELFYKADGESCSASMMYQEGKFRYRRVAEGTQVLELPFKGDDITMVLILPKPEKSLAKVEKELTPEVLQEWLDELEEMMLVVHMPRFRIEDGFSLKEQLQDMGLVDLFSPEKSKLPGIVAEGRDDLYVSDAFHKAFLEVNEEGSEAAASTAVVIAGRSLNPNRVTFKANRPFLVFIREVPLNTIIFMGRVANPCVK
modifications: left off: His6, C-terminal, kept
B3: MMR: His-tagged recombinant β-antithrombin double mutant, Lys114 and Lys125 mutated to Met (protein)
chain: HGSPVDICTAKPRDIPMNPMCIYRSPEKKATEDEGSEQKIPEATNRRVWELSKANSRFATTFYQHLADSKNDNDNIFLSPLSISTAFAMTKLGACNDTLQQLMEVFKFDTISEMTSDQIHFFFAMLNCRLYRKAQKSSKLVSANRLFGDKSLTFNETYQDISELVYGAKLQPLDFKENAEQSRAAINKWVSNKTEGRITDVIPSEAINELTVLVLVNTIYFKGLWKSKFSPENTRKELFYKADGESCSASMMYQEGKFRYRRVAEGTQVLELPFKGDDITMVLILPKPEKSLAKVEKELTPEVLQEWLDELEEMMLVVHMPRFRIEDGFSLKEQLQDMGLVDLFSPEKSKLPGIVAEGRDDLYVSDAFHKAFLEVNEEGSEAAASTAVVIAGRSLNPNRVTFKANRPFLVFIREVPLNTIIFMGRVANPCVK
modifications: left off: His6, C-terminal, kept
B4: MKM: His-tagged recombinant β-antithrombin double mutant, Lys114 and Arg129 mutated to Met (protein)
chain: HGSPVDICTAKPRDIPMNPMCIYRSPEKKATEDEGSEQKIPEATNRRVWELSKANSRFATTFYQHLADSKNDNDNIFLSPLSISTAFAMTKLGACNDTLQQLMEVFKFDTISEMTSDQIHFFFAKLNCMLYRKAQKSSKLVSANRLFGDKSLTFNETYQDISELVYGAKLQPLDFKENAEQSRAAINKWVSNKTEGRITDVIPSEAINELTVLVLVNTIYFKGLWKSKFSPENTRKELFYKADGESCSASMMYQEGKFRYRRVAEGTQVLELPFKGDDITMVLILPKPEKSLAKVEKELTPEVLQEWLDELEEMMLVVHMPRFRIEDGFSLKEQLQDMGLVDLFSPEKSKLPGIVAEGRDDLYVSDAFHKAFLEVNEEGSEAAASTAVVIAGRSLNPNRVTFKANRPFLVFIREVPLNTIIFMGRVANPCVK
modifications: left off: His6, C-terminal, kept

Legend:
[1] = type: binding; conditions: for Loss of nonionic binding energy relative to wild-type / Kd: natural pentasaccharide; for Kd: read-out: KD,obs, I 0.04, pH 6.0, 25°C, measured directly at I 0.04 or calculated from the ionic strength dependence of KD,obs
Outline: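 Recombinant His-tagged antithrombin (~100 nM), expressed in Sf9 and Ni-NTA purified, was titrated with pentasaccharide at 25°C. Binding was followed by tryptophan fluorescence enhancement (ex 280 nm, em 340 nm). Stocks were diluted extensively. Data were fit by quadratic binding equation for KD and stoichiometry.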

Rapid = type: binding; conditions: for Limiting rate constant at heparin saturation (k+2 + k−2) / 1/K2 / k+2, forward conformational activation rate constant / k−2, reverse conformational activation rate constant: natural pentasaccharide; for 1/K2 / k+2, forward conformational activation rate constant / k−2, reverse conformational activation rate constant: I 0.04, pH 6.0, 25°C; for k+2, forward conformational activation rate constant / k−2, reverse conformational activation rate constant: ±S.E.; for k−2, reverse conformational activation rate constant: possibly overestimated (conformational selection pathway)
factor Xa = factor Xa (Homo sapiens, UniProt P00742); type: biochemical; conditions: for k−H FXa, association rate constant of free antithrombin / k−H FXa, fractional wild-type value (in parentheses) / Enhancement of basal reactivities with both factors Xa and IXa: absence of heparin; for k−H FXa, association rate constant of free antithrombin / k−H FXa, fractional wild-type value (in parentheses) / kH FXa, association rate constant of heparin-complexed antithrombin / kH FXa, fractional wild-type value (in parentheses): 20 mM MES; for k−H FXa, association rate constant of free antithrombin / kH FXa, association rate constant of heparin-complexed antithrombin: 5 mM CaCl2, 0.1 % PEG 8000, pH 6.0, 25°C, ±S.E.; for k−H FXa, fractional wild-type value (in parentheses) / kH FXa, fractional wild-type value (in parentheses): 5 mM CaCl2, pH 6.0, 25°C; for Enhancement of basal reactivities with both factors Xa and IXa: relative to wild-type, range covers factor Xa and factor IXa; for kH FXa, association rate constant of heparin-complexed antithrombin / kH FXa, fractional wild-type value (in parentheses): natural pentasaccharide complex
factor IXa = factor IXa (Homo sapiens, UniProt P00740); type: biochemical; conditions: for k−H FIXa, association rate constant of free antithrombin / k−H FIXa, fractional wild-type value (in parentheses): absence of heparin; for k−H FIXa, association rate constant of free antithrombin / k−H FIXa, fractional wild-type value (in parentheses) / kH FIXa, association rate constant of heparin-complexed antithrombin / kH FIXa, fractional wild-type value (in parentheses): 20 mM MES; for k−H FIXa, association rate constant of free antithrombin / kH FIXa, association rate constant of heparin-complexed antithrombin: 5 mM CaCl2, 0.1 % PEG 8000, pH 6.0, 25°C, ±S.E.; for k−H FIXa, fractional wild-type value (in parentheses) / kH FIXa, fractional wild-type value (in parentheses): 5 mM CaCl2, pH 6.0, 25°C; for kH FIXa, association rate constant of heparin-complexed antithrombin / kH FIXa, fractional wild-type value (in parentheses): natural pentasaccharide complex; for Heparin-activated reactivity with factor IXa, % of wild-type: saturating natural pentasaccharide, MES/Ca2+ pH 6 buffer
[2] = estimated based on factor Xa reactivity enhancements

Sequence of factor IXa (P00740 47-191 limits assumed): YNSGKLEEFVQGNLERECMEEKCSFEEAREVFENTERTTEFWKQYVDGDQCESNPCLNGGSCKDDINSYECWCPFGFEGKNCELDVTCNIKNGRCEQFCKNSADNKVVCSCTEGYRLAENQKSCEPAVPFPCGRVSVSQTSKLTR
Sequence of factor IXa (P00740 227-461 limits assumed): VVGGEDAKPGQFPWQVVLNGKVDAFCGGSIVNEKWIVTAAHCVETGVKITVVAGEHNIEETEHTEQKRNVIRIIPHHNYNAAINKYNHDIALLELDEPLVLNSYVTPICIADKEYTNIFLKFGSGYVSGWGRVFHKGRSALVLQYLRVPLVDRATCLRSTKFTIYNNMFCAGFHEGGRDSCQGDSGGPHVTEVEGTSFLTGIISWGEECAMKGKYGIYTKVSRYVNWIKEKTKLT
Sequence of factor Xa (P00742 41-179 limits assumed): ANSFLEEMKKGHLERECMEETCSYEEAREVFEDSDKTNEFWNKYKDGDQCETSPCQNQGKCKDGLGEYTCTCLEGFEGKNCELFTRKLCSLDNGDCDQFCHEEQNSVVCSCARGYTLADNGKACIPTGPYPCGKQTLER
Sequence of factor Xa (P00742 235-488 limits assumed): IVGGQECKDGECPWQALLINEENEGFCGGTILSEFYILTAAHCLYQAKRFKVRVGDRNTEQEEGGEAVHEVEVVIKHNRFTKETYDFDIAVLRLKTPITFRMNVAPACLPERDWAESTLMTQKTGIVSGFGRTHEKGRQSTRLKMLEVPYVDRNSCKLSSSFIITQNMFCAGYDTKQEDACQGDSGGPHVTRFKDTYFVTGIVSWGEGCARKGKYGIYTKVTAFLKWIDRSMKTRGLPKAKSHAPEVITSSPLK

Molecule	Loss of nonionic binding energy relative to wild-type [1]	Kd [1]	Limiting rate constant at heparin saturation (k+2 + k−2) (Rapid; I 0.04, pH 6, 25°C)	1/K2 (Rapid; 1/K2 = (K1/KD,obs) − 1)	k+2, forward conformational activation rate constant (Rapid)	k−H FXa, association rate constant of free antithrombin (factor Xa)	k−H FXa, fractional wild-type value (in parentheses) (factor Xa)	Enhancement of basal reactivities with both factors Xa and IXa (factor Xa)	kH FXa, association rate constant of heparin-complexed antithrombin (factor Xa)	kH FXa, fractional wild-type value (in parentheses) (factor Xa)	k−H FIXa, association rate constant of free antithrombin (factor IXa)	k−H FIXa, fractional wild-type value (in parentheses) (factor IXa)	kH FIXa, association rate constant of heparin-complexed antithrombin (factor IXa)	kH FIXa, fractional wild-type value (in parentheses) (factor IXa)	also measured
KKM: His-tagged recombinant β-antithrombin variant with Arg129 mutated to Met	17%	0.16 nM	1020 s⁻¹	10000	1020 ± 120 s⁻¹	1.3±0.1 × 10^3 M^−1s^−1	2.3	1.3–2.3 fold	7.6±0.3 ×10^4 M^−1s^−1	0.99	6.9±0.4 × 10^1 M^−1s^−1	1.3	6.2±0.3 × 10^3 M^−1s^−1	0.62	
KKR (WT): Recombinant wild-type β-antithrombin (Asn135 mutated to Gln) with C-terminal 6XHis-tag, expressed in Sf9 insect cells				6 × 10^6	1140 ± 110 s⁻¹	5.7±0.4 × 10^2 M^−1s^−1	1			1	5.4±0.4 × 10^1 M^−1s^−1	1		1	
KMR: His-tagged recombinant β-antithrombin variant with Lys125 mutated to Met	24%	0.86 nM	550 to 690 s⁻¹	4300	550 ± 40 s⁻¹	1.2±0.1 × 10^3 M^−1s^−1	2.1	1.3–2.3 fold	8.1±0.3 ×10^4 M^−1s^−1	1.1	9.6±0.6 × 10^1 M^−1s^−1	1.8	6.8±0.8 × 10^3 M^−1s^−1	0.68	
MKR: His-tagged recombinant β-antithrombin variant with Lys114 mutated to Met		560 nM	40 s⁻¹	8^c	17 ± 2 s⁻¹	2.6±0.3 × 10^2 M^−1s^−1	0.46		6.4±0.3 ×10^4 M^−1s^−1	0.83			2.1±0.1 × 10^3 M^−1s^−1	0.21	k+2, forward conformational activation rate constant (Rapid; listed as Lys114): ~ 20 s^−1; k−2, reverse conformational activation rate constant (Rapid): 23±2^c s^−1
B1		70 nM	550 to 690 s⁻¹	~400^c	690 ± 240 s⁻¹	2.0±0.1 ×10^3 M^−1s^−1	3.5	2.8–3.5 fold	5.6±0.4 ×10^4 M^−1s^−1	0.73	1.5±0.2 × 10^2 M^−1s^−1	2.8	3.6±0.2 × 10^3 M^−1s^−1	0.36	Heparin pentasaccharide binding stoichiometry [1]: ~0.5 mole heparin/mole antithrombin; k−2, reverse conformational activation rate constant (Rapid): 74±7^c s^−1; k−2, reverse conformational activation rate constant (Rapid; listed as Lys125/Arg129): ~ 70 s^−1
B2	60%									0.04	2.3±0.2 × 10^1 M^−1s^−1	0.43		0.003	Heparin-activated reactivity with factor IXa, % of wild-type (factor IXa): 0.3%
B3		45000 nM							2.3±0.3 ×10^4 M^−1s^−1	0.30			3.0±0.1 × 10^2 M^−1s^−1	0.03	1/K2 (Rapid; [2]): ~0.5^d; Heparin-activated reactivity with factor IXa, % of wild-type (factor IXa): 3%
B4		18000 nM				3.5±0.5 ×10^2 M^−1s^−1	0.61		8.5±0.4 ×10^4 M^−1s^−1	1.1	1.3±0.2×10^1 M^−1s^−1	0.24	2.1±0.1 × 10^3 M^−1s^−1	0.21	1/K2 (Rapid; [2]): ~10^d; Observed rate constant kobs of pentasaccharide binding, no saturable increase (Rapid; over the range 0.5–20 μM heparin, I 0.04, pH 6, 25°C): ~ 60 s^−1
